In article PMC9588738 (Cancer research, 2022):

Legend:
[1] = system: ZR75-PELP1 and MCF7-PELP1 cells; assay: QCM chemotaxis cell migration assay; format: cell-based, human; settings: 10 μM, 12 hours
ZR75-PELP1 cells = assay: MTT cell viability assay, ZR75-PELP1 cells; format: cell-based, human
Outline: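 ZR75-PELP1 cells were treated with peptide every 3 days, and MTT absorbance was read at day 7 (n=3). A screen compared ZR75 with ZR75-PELP1 cells.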

[2] = system: MCF7-TamR and MCF7-LTLT BC model cells; assay: Cell viability of therapy-resistant cells treated with PIP1; format: cell-based, human; settings: 7 days
PELP1 [3] = molecular target: T1, PELP1 (Homo sapiens, UniProt Q8IZL8); assay: Biotin-Avidin pull-down assays; format: binding; settings: Biotin-tagged peptides, ZR75 nuclear lysate
Target sequence in this assay (Q8IZL8 2-1130): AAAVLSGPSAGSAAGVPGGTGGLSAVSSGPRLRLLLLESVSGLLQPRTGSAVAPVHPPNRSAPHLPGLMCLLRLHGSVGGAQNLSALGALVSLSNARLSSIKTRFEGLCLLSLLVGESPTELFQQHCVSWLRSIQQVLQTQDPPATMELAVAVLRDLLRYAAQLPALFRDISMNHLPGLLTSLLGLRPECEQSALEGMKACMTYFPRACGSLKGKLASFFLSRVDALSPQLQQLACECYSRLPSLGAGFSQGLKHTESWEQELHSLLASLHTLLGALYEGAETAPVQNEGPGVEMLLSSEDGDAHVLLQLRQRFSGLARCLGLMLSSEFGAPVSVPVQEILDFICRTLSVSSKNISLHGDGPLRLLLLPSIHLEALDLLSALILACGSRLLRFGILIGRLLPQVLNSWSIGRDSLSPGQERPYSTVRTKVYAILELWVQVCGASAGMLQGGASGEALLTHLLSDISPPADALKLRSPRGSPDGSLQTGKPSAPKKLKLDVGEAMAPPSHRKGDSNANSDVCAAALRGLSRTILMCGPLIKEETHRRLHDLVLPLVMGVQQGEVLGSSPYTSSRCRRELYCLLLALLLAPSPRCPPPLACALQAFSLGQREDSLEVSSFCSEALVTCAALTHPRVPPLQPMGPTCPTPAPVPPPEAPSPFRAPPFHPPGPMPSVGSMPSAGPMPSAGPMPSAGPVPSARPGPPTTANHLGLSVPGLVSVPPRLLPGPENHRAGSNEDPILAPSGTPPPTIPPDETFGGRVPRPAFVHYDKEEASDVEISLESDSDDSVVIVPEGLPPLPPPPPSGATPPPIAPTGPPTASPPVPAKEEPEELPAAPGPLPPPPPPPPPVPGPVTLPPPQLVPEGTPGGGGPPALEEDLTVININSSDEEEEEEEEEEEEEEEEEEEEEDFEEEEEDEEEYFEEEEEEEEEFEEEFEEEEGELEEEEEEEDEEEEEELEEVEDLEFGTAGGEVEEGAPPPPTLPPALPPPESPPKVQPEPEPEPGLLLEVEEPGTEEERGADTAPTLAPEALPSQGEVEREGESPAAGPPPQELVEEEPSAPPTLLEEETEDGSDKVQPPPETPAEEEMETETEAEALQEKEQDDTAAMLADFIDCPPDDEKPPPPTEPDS

PELP1 [4] = molecular target: T1, PELP1; assay: PELP1 degradation by Western blotting; format: cell-based; settings: MCF7 cells, MG132 5 μM
Outline: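 ZR75 and MCF7 cells were exposed to graded test-compound concentrations for 24 h. For the proteasome arm, MCF7 cells received small molecule (10 μM, 4 and 6 h) or peptide (10 μM, 7 h), each ± MG132 (5 μM). Lysis used NP-40/Triton X-100 buffer with protease/phosphatase inhibitors and NEM. PELP1 was normalized to loading control, relative to untreated.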
Target sequence in this assay (Q8IZL8 whole entry): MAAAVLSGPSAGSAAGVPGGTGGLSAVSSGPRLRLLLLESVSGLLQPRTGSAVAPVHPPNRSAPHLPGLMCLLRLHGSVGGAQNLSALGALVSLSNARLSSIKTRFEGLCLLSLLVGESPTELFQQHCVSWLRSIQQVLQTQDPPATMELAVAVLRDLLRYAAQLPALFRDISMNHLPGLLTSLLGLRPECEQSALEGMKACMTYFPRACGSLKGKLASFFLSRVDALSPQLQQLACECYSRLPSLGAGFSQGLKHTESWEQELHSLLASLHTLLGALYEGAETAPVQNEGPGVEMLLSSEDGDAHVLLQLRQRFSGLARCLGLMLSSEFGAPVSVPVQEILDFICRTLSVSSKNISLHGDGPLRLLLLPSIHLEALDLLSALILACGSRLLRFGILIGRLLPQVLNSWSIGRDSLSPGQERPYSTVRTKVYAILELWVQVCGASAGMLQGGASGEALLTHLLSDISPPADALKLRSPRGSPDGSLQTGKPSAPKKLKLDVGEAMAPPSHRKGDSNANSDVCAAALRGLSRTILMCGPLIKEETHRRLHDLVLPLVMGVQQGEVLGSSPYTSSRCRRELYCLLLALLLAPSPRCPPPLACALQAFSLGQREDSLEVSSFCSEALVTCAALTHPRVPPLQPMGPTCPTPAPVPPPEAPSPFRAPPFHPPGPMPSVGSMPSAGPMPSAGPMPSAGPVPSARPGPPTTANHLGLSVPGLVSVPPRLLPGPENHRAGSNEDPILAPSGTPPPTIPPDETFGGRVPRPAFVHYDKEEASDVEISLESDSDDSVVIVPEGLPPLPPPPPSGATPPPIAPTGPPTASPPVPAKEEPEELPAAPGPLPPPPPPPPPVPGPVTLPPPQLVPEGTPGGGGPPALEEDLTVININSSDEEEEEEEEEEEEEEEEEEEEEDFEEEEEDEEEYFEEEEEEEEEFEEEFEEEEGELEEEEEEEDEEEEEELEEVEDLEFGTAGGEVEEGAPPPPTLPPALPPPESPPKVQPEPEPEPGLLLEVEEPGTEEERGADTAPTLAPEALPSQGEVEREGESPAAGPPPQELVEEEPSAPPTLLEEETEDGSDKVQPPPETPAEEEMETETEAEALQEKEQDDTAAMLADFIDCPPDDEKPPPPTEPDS

[5] = system: PELP1-shRNA expressing ZR75 cells; assay: MTT cell viability assay, PELP1 knockdown cells; format: cell-based, human; settings: PELP1 knockdown vs control
[6] = system: E2 mediated ERE reporter activation; assay: ERE-luciferase reporter assay; format: cell-based, human; settings: ZR75-PELP1 (PIP1) or ZR75 (SMIP34) cells

PIP1: PELP1 inhibiting peptide with TAT signal; TAT-PIP1: GRKKRRQRRRGGMVEFRWSCPGRRKAKA (not fully specified; left off: Gal4 activation domain, end not stated, kept)
cell migration [1]: significant decrease in the cell migration
comparison of activity between hits in MTT assays (ZR75-PELP1 cells): more efficient anti-proliferative activity than PIP2
effect on PELP1-mediated proliferation (ZR75-PELP1 cells; TAT-tagged peptides every 3 days, read at 7 days): significantly inhibited PELP1-mediated proliferation
effect on cell viability of therapy-resistant cells [2]: significantly reduced the cell viability
relative affinity to bind PELP1 (peptide pull-down) (PELP1 [3]): higher affinity to bind to PELP1 than PIP2
PELP1 degradation in presence of proteasome inhibitor MG132 (PELP1 [4]): attenuated PIP1 mediated degradation of PELP1
activity when PELP1 is knocked down [5]: substantially reduced the activity of PIP1
E2 induced ERE reporter activity [6]: significantly decreased E2 mediated ERE reporter activation
